Source: paper PMC4823774 (Bioorganic & medicinal chemistry letters, 2016)
Values belong to the compound of their own block, whether it stands above or below them.

Legend:
human mGlu1 = human mGlu1 (Homo sapiens, UniProt Q13255); test: Calcium mobilization mGlu1 PAM assay; format: cell-based
Summary of the method: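 Tetracycline-inducible human mGlu1 T-REx-293 cells, induced overnight at 80,000 cells/well with 50 ng/mL tetracycline. Loaded with 1.15 μM Fluo-4 AM in HBSS/20 mM HEPES/2.5 mM probenecid, 45 min, 37 °C. Half-log dilutions or DMSO preincubated 2.5 min, then EC20 glutamate for 1 min. ECmax glutamate on vehicle wells. Peak minus pre-agonist basal fluorescence; concentration-response curve fitting.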

CNS penetration = settings: in vivo
[1] = Rat liver microsome stability and intrinsic clearance; format: in vitro ADME; settings: for stability in rat liver microsomes: in words
[2] = Human liver microsome stability and intrinsic clearance; format: in vitro ADME; settings: for stability in human liver microsomes: in words
[3] = Rat brain homogenate binding; format: in vitro ADME
Human plasma stability = format: in vitro ADME
Rat plasma stability = format: in vitro ADME
CYP = CYP profile; format: in vitro ADME
[4] = Clearance in in vitro DMPK assays, species not stated; format: in vitro ADME

Sequence of human mGlu1 (Q13255 19-1194): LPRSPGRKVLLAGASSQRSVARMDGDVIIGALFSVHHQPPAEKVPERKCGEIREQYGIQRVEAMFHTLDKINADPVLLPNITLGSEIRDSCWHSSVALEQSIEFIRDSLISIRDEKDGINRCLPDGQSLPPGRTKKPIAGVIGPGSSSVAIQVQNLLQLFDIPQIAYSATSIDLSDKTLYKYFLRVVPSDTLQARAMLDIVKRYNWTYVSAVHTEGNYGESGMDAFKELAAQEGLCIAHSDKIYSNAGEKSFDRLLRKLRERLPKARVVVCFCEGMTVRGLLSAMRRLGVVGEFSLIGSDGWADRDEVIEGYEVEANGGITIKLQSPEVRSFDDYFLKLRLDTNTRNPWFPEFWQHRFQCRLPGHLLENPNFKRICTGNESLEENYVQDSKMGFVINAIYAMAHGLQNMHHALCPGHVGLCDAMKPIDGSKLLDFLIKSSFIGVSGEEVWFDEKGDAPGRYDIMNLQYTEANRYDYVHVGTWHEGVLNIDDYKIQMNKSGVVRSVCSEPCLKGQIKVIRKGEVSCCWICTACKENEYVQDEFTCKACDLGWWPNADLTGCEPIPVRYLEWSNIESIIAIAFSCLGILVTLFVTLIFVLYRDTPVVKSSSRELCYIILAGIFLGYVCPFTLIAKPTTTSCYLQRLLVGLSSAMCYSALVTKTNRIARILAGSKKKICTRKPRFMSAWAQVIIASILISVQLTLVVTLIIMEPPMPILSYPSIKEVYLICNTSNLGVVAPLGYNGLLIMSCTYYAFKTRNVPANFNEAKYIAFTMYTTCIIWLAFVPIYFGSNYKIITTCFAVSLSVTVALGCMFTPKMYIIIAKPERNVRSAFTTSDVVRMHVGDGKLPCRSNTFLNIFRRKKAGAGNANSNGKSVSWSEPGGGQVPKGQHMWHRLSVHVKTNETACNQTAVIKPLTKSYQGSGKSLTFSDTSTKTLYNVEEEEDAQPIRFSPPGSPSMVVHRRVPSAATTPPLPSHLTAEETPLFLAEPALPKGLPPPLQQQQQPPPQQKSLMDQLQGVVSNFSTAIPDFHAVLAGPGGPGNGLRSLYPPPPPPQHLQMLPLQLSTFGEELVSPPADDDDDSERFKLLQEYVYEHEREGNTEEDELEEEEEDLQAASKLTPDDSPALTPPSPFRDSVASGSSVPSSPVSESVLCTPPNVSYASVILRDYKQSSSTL

SMILES: Cc1ccoc1C(=O)Nc1ccc(N2C(=O)[C@H]3CCCC[C@H]3C2=O)c(Cl)c1 [20a]
mGlu1 PAM activity (in words) (human mGlu1): inactive

SMILES: Cc1ccoc1C(=O)Nc1ccc(N2C(=O)[C@@H]3CCCC[C@H]3C2=O)c(Cl)c1 [20b]
mGlu1 PAM activity (in words) (human mGlu1): inactive

SMILES: Cc1ccoc1C(=O)Nc1ccc(NC(=O)c2ccccc2C(=O)O)c(Cl)c1 [20c]
CNS penetration (in words) (CNS penetration): not CNS penetrant

SMILES: Cc1ccoc1C(=O)Nc1ccc(N2Cc3ccccc3C2=O)c(Cl)c1 [20e]
stability in rat liver microsomes [1]: complete stability
mGlu1 PAM activity (in words) (human mGlu1): active
stability in human liver microsomes [2]: complete stability

SMILES: Cc1ccoc1C(=O)Nc1ccc(N2Cc3ccccc3C2)c(Cl)c1 [20f]
mGlu1 PAM activity (in words) (human mGlu1): active

SMILES: Cc1ccoc1C(=O)Nc1ccc(N2C(=O)Cc3ccccc32)c(Cl)c1 [20g]
mGlu1 PAM activity (in words) (human mGlu1): inactive

SMILES: Cc1ccoc1C(=O)Nc1ccc(N2CCc3ccccc32)c(Cl)c1 [20h]
mGlu1 PAM activity (in words) (human mGlu1): active

SMILES: Cc1ccoc1C(=O)Nc1ccc(N2C(=O)Cc3ccccc3C2=O)c(Cl)c1 [compound 17]
stability in human plasma (Human plasma stability): unstable
stability in rat plasma (Rat plasma stability): unstable
CYP profile (in words) (CYP): clean CYP profile

SMILES: Cc1ccoc1C(=O)Nc1ccc(N2C(=O)CCc3ccccc32)c(Cl)c1 [compound 19]
stability in human plasma (Human plasma stability): stable
clearance (in words) [4]: supprahepatic
stability in rat plasma (Rat plasma stability): stable

Next, values leading:

stability in rat liver microsomes [1]: hydrolytically stable
CLhep predicted ([1]; liver microsomes): 3.25 L/h/kg
CLp (In vivo rat PK): 0.666 L/h/kg
mGlu1 pEC50 (±SEM) (human mGlu1; calcium mobilization, n=3 in triplicate, tables): 6.75±0.07
brain homogenate binding [3]: > 99%
stability in human liver microsomes [2]: hydrolytically stable
CLhep predicted ([2]; liver microsomes): 0.512 L/h/kg
SMILES: Cc1ccoc1C(=O)Nc1ccc(N2Cc3c(Cl)cccc3C2=O)c(Cl)c1 [21a, N-(3-chloro-4-(4-chloro-1-oxoisoindolin-2-yl)phenyl)-3-methylfuran-2-carboxamide]

EC50 (human mGlu1): ~1 µM
SMILES: Cc1ccoc1C(=O)Nc1ccc(N2Cc3c(Cl)cccc3C2=O)cc1F [22h]

EC50 (human mGlu1): ~1 µM
SMILES: Cc1cccnc1C(=O)Nc1ccc(N2Cc3c(Cl)cccc3C2=O)c(Cl)c1 [22k]
